From ChEMBL document CHEMBL2396611, “Synthesis and mechanism of hypoglycemic activity of benzothiazole derivatives” (J Med Chem, 2013) come the findings set out here.

Each structure is given as a SMILES string. Active and inactive are the calls of the source. The calls are words filed in the database; no cut-off is given here.

Data set [1] concerns L6. The data set is described as follows: Activation of AMPKalpha in rat L6 cells assessed as phosphorylation at Thr172 at 100 uM up to 5 hrs by Western blot analysis. The class given is cell-based. A digest of the protocol: (§1)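 L6 myotubes exposed for the indicated times to test compound (100 μM in the first series; 50–150 μM in the second) or 4 mM AICAR. Whole-cell lysates immunoblotted for pThr172-AMPKα, AMPKα and α-tubulin; band densities from three independent experiments vs respective controls.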
(In western blotting, separated proteins are transferred to a membrane and probed.)

Data set [2] addresses 5'-AMP-activated protein kinase catalytic subunit alpha-2 (Rattus norvegicus, UniProt Q09137). Kind of data set: (§2) Activation of AMPK in rat L6 cells assessed as increase of [3H]dGlc uptake after 5 hrs. The class given is cell-based. A digest of the protocol:
(§3)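 Fully differentiated L6 myotubes preincubated 24 h in αMEM with 2% FCS and 23.0 mmol/L D-glucose, then 4 h serum-free with 0.5% BSA. Compound or DMSO vehicle given for the indicated times or concentrations. Uptake read after 5 min at room temperature in PBS pH 7.4 with 0.1 mmol/L dGlc and 1.3 μCi/mL [3H]dGlc, by scintillation of SDS lysates. Zero-time basal rate set as 100%; n=6.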

Data set [3] deals with L6. Kind of data set: Effect on ATP/AMP ratio in rat L6 cells at >100 uM. The class given is ADME, cell-based.
Data set [4] addresses 5'-AMP-activated protein kinase catalytic subunit alpha-2 (Rattus norvegicus) (UniProt Q09137). Kind of data set: Activation of AMPK in rat L6 cells assessed as increase of [3H]dGlc uptake at 100 uM after 10 to 40 hrs. The class given is cell-based. The method, boiled down: as §3
The test system of data set [5] is L6. The data set is described as follows: Activation of AMPKalpha in rat L6 cells assessed as phosphorylation at Thr172 at 100 uM after 40 mins by Western blot analysis. The class given is cell-based. The method, boiled down:
as §1

Data set [6] has as its target 5'-AMP-activated protein kinase catalytic subunit alpha-2 (Rattus norvegicus) (UniProt Q09137). Kind of data set: Activation of AMPK in rat L6 cells assessed as increase of [3H]dGlc uptake at 100 uM after 24 hrs. The class given is cell-based. A digest of the protocol:
as §3

A short description of data set [7]: Lipophilicity, log P of the compound. The class given is physicochemical. The settings on record: octanol/water.
Data set [8] concerns L6. Kind of data set: Activation of AMPKalpha in rat L6 cells assessed as phosphorylation at Thr172 at 100 uM after 24 hrs by Western blot analysis. The class given is cell-based. A digest of the protocol:
as §1

The target in data set [9] is 5'-AMP-activated protein kinase catalytic subunit alpha-2 (Rattus norvegicus) (UniProt Q09137). Kind of data set: Activation of AMPK in rat L6 cells assessed as increase of [3H]dGlc uptake at 100 uM after 5 hrs in absence of insulin. The class given is cell-based. A digest of the protocol:
as §3

Data set [10] shares this target. Kind of data set: Activation of AMPK in rat L6 cells assessed as increase of [3H]dGlc uptake at 150 uM after 5 hrs relative to control. The class given is cell-based. A digest of the protocol:
as §3

In data set [11] the test system is L6. The data set is described as follows: Activation of AMPKalpha in rat L6 cells assessed as phosphorylation at Thr172 at 150 uM after 40 mins to 5 hrs by Western blot analysis. The class given is cell-based. A digest of the protocol:
as §1

Data set [12] deals with 5'-AMP-activated protein kinase catalytic subunit alpha-2 (Rattus norvegicus) (UniProt Q09137). Described as §2. The class given is cell-based. A digest of the protocol: as §3
The target is the same in data set [13]. Kind of data set: Activation of AMPK in rat L6 cells assessed as increase of [3H]dGlc uptake at 5 uM after 5 hrs relative to control. The class given is cell-based. The method, boiled down:
as §3

Data set [14] deals with 5'-AMP-activated protein kinase catalytic subunit alpha-2 (Homo sapiens) (UniProt P54646). The data set is described as follows: Activation of human recombinant AMPK at 20 uM after 30 mins relative to control. A digest of the protocol: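 Recombinant human full-length AMPK assayed with a commercial luminescent kit. Compound at 20 μM or DMSO vehicle (1% v/v) added to the reaction mix for 30 min at ambient temperature. Activity read by luminometer against a calibration curve; basal activity with DMSO set as 100%.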

Data set [15] addresses 5'-AMP-activated protein kinase catalytic subunit alpha-2 (Rattus norvegicus) (UniProt Q09137). Kind of data set: Activation of AMPK in rat L6 cells assessed as increase of [3H]dGlc uptake at 10 to 200 uM. The class given is cell-based. The settings on record: TDE = time-dependent effect. The method, boiled down: as §3
Data set [16] concerns L6. Kind of data set: Effect on […] level in rat L6 cells at 3.5 mmol/L after 20 mins in presence of HCGM (reference value: 23 mmol/L). The class given is ADME, cell-based. The settings on record: l6, 20 min, 3500 µM. A digest of the protocol:
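Fully differentiated L6 myotubes preconditioned in medium with 23.0 mmol/L D-glucose, then exposed 20 min. Cells washed in cold 0.15 M Tris-HCl pH 7.75, extracted with ice-cold 0.5% TCA, diluted in Tris-HCl and spun 12,000 rpm, 30 min, 4 °C. Supernatant ATP measured by colorimetric kit, expressed per mg protein. Mean ± SEM; two-tailed t test against untreated 23.0 mmol/L glucose cells.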

For data set [17], the target named is 5'-AMP-activated protein kinase catalytic subunit alpha-2 (Rattus norvegicus) (UniProt Q09137). The data set is described as follows: Activation of AMPK in rat L6 cells assessed as increase of [3H]dGlc uptake at > 0.5 mmol/L after 5 hrs. The class given is cell-based.
For data set [18] the target is unchanged. The data set is described as follows: Activation of AMPK in rat L6 cells assessed as phosphorylation at Thr172 at > 0.5 mmol/L after 5 hrs by Western blot analysis. The class given is cell-based.
Data set [19] has as its system L6. The data set is described as follows: Activation of AMPKalpha in rat L6 cells assessed as phosphorylation at Thr172 at 100 uM after 60 mins by Western blot analysis. The class given is cell-based. A digest of the protocol: as §1
For data set [20], the target named is 5'-AMP-activated protein kinase catalytic subunit alpha-2 (Rattus norvegicus) (UniProt Q09137). The data set is described as follows: Activation of AMPK in rat L6 cells assessed as increase of [3H]dGlc uptake at 50 uM after 5 hrs relative to control. The class given is cell-based. A digest of the protocol: as §3

5'-AMP-activated protein kinase catalytic subunit alpha-2 (Rattus norvegicus), sequence (Q09137 whole entry): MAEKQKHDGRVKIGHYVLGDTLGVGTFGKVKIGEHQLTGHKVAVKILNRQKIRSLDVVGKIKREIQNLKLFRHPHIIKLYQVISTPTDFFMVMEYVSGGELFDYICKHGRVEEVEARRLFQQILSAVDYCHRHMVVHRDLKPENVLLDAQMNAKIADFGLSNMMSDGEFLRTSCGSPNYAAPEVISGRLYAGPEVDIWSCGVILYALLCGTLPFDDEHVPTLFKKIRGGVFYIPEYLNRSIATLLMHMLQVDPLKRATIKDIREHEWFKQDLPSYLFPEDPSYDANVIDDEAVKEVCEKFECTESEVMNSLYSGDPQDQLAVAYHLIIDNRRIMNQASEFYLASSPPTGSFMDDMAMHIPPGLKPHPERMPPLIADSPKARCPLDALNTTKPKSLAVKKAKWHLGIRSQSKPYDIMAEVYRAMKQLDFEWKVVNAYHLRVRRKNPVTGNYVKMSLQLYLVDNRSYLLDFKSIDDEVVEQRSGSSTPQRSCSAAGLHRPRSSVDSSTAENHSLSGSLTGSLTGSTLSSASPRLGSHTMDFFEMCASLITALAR
5'-AMP-activated protein kinase catalytic subunit alpha-2, sequence (Q09137 whole entry): as above
5'-AMP-activated protein kinase catalytic subunit alpha-2 (Homo sapiens), sequence (P54646 whole entry, looked up): as the sequence (Q09137 whole entry) above, with V114M, Q150H, I241V, T348S, M355S, V502F, S505T, N509S, A528V, A549T counted along it

Broadly, the EC50 is the concentration needed to bring the measured effect to its halfway point. On to `CCC1SC(N)=NC1=O` (centres undefined), for which the result (in the data set on L6 [1]; in [4]) was inactive. Moreover, in data set [2], the 50% effective concentration (EC50) was determined as 61.5 µM. Also, in the data set on L6 [3], the Activity entry was “Toxic”. Besides, in the data set with L6 [5], the outcome was Active.

Broadly, the logP is the decadic logarithm of the partition coefficient of the neutral form, usually between octanol and water. Higher therefore signals higher lipophilicity. As to `CCOc1ccc2nc(S)sc2c1`, the 50% effective concentration (EC50) in data set [2] was determined as 76.1 µM. Further, the outcome (in [6]; in the data set with L6 [8]; in data set [9]) was Active. The log partition coefficient (logP) in data set [7] stood at 3.17.

Regarding `Oc1nc2ccc(Br)cc2s1`, the EC50 in [2] was 72.9 µM. For the same compound, the result (in [6]; in the data set with L6 [8]; in data set [9]) was Active.

As for `CCOc1ccc2nc(SSc3nc4ccc(OCC)cc4s3)sc2c1`, the Activity in data set [10] came out at 189%. In the data set with L6 [11], the outcome was Active.

As to `Cc1cc(-c2ccc(/C=C3/S/C(=N\c4ccc(Cl)c(C(=O)O)c4)NC3=O)o2)c([N+](=O)[O-])cc1C`, the Activity result in data set [12] is “Dose-dependent effect”; in data set [15] it was “tde”. In addition, the figures for the fold change (FC) in data set [13] and in [14] were 1.4 and 2.04, respectively.

As for `O=[N+]([O-])c1ccc(O)c([N+](=O)[O-])c1` [2,4-DINITROPHENOL], the Activity with L6 [16] came out at 0.42 mmol/mg.

`Oc1ccc2nc(S)sc2c1` displayed a lipophilicity (logP) in data set [7] of 1.96.

In the case of `NC1=NC(=O)/C(=C\C=C\c2ccc([N+](=O)[O-])o2)S1`, the result in [17] and in [18] was Active.

Turning to `CCCNC(=O)CSc1nc2ccc(OCC)cc2s1`, the outcome with L6 [1] was Active. Also, the Activity entry in [12] was “Dose-dependent effect”; in data set [15], “tde”.

`CCOc1ccc2nc(SCCC(=O)O)sc2c1`: the outcome in the data set on L6 [19] was Active. Further, the fold change (FC) in data set [20] was 1.8.
